Cytotoxicity data for 97 compounds are collected here from ChEMBL document CHEMBL4513216, “Probing the Open Global Health Chemical Diversity Library for Multistage-Active Starting Points for Next-Generation Antimalarials” (ACS Infect Dis, 2020).

The data set can be described thus: Toxicity liver stage against HepG2, at 10uM. The arrangement: test concentration 10 uM, cell line HepG2-A16-CD81EGFP. Format: cell-based. The following applies: human, HepG2-A16-CD81EGFP cells; read-out: INHIBITION
A digest of the protocol:
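Uninfected HepG2-A16-CD81EGFP cells, 3 × 10^3 per well, 1536-well, plated on prespotted compound at 10 μM final, parasite-free screening media added to match infected plates; puromycin 10 μM positive, DMSO 0.5% negative; run in parallel with 48 h PbLuc assay at 37 °C, 5% CO2; viability by CellTiter-Glo luminescence, normalized to controls.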

For `CN(C)CC(=O)N1CC2(CCN(Cc3ccccc3)C2)C1`, the cytotoxicity at 10 µM is 5.62%.
Take `O=C(Cn1nc(Br)nc1Br)N1CCCC1`: the cytotoxicity at 10 µM amounted to 5.38%.
Under `O=C(c1ccco1)N1CC(S(=O)(=O)c2ccc(Cl)cc2)C1` stands -2.02%; under `CNC(=O)CN1CC[C@H]2CN(C(=O)c3ccc(C)cc3)C[C@H]2C1`, -4.06%.
Consider `Cc1cnn(C2CCCN(C(=O)c3cn(-c4ccccc4)nn3)C2)c1` (configuration not stated), for which the cytotoxicity at 10 µM was -22.1%.
Regarding `CC(=O)N1CC2C[C@]2(NC(=O)c2ccco2)C1` (some centres not stated), the cytotoxicity at 10 µM was -2.36%.
For `CNC(=O)COC(=O)c1ccn(-c2ccc(Cl)c(Cl)c2)n1`, the cytotoxicity at 10 µM stood at 20.9%.
Take `Cn1cc(C(=O)NC(Cn2cccn2)C(C)(C)C)cn1` (configuration not stated): the cytotoxicity at 10 µM was -6.36%.
Turning to `CN1C(=O)[C@@H]2CC[C@H]1CN(c1ncnc3ccsc13)C2`, the cytotoxicity at 10 µM was 0.636%.
For `CCc1nc(C2CCCN2C(=O)c2cnc3n[nH]c(C)c3c2)no1` (configuration not stated), the cytotoxicity at 10 µM was 7.76%.
Consider `CC(C)N(CCNC(=O)c1ccc(S(=O)(=O)NC2CC2)cc1)C(C)C`, for which the cytotoxicity at 10 µM was -65.8%.
With `O=C(O)c1cc(S(=O)(=O)N2CCOc3ccccc32)ccc1Br`, the cytotoxicity at 10 µM was -3.39%.
Regarding `COCCn1/c(=N\C(=O)CN(C)S(C)(=O)=O)sc2cc(OC)ccc21`, the cytotoxicity at 10 µM is -7.93%.
Under `Cc1cc(OCC(N)=O)ccc1NC(=O)C(C)Cc1ccccc1F` (configuration not stated) stands -0.0944%.
With `O=C(C1CC1)N1CCC2(COCc3cnc(NCc4ccco4)nc32)C1` (configuration not stated), the cytotoxicity at 10 µM was -1.08%.
Under `Cc1cc(CN(C)C(=O)NCC(C)N2CCc3ccccc32)no1` (configuration not stated) stands -5.43%; under `NC(=O)c1cc(-c2cccc(C(=O)O)c2)cs1`, 2.77%; under `O=C(CNC1(CCO)CCOCC1)Nc1ccc(F)cc1F`, -41.6%.
On to `CC(Nc1cccc(CN2CCOC2=O)c1)C(=O)N1CCNC1=O` (configuration not stated), for which the cytotoxicity at 10 µM is -1.63%.
Regarding `c1ccc(CN2C[C@H]3CC[C@@H](C2)N(Cc2nnc(C4CC4)o2)C3)cc1`, the cytotoxicity at 10 µM was -8.42%.
Turning to `COC(=O)[C@H](C)NC(=O)c1cnc(Cc2ccc(F)cc2)s1`, the cytotoxicity at 10 µM is -10.9%.
As for `CC(C)OC[C@H]1CCC[C@]12CN(S(=O)(=O)c1cn(C)cn1)CCO2`, the cytotoxicity at 10 µM worked out at 5.19%.
With `Cc1ccc(C(=O)N2C[C@@H]3OCCN(C(C)C)[C@@H]3C2)cn1`, the cytotoxicity at 10 µM was -81.7%.
For the compound `O=c1c2sccc2nc2n1CCN(Cc1ccsc1)CC2`, the cytotoxicity at 10 µM is -25.4%.
Under `COc1cccc(COCC(=O)N2CCCC(c3ccn[nH]3)C2)c1` (configuration not stated) stands -20.9%; under `NC(=O)NCCC(=O)NCc1cccnc1N1CCc2ccccc2C1`, 4.92%; under `CCN(CC)CCn1cc(NC2CCN(C(C)(C)C)CC2)cn1`, -6.53%.
With `O=C(CCc1ccccn1)NC1CCN(c2cccc(Cl)c2)C1` (configuration not stated), the cytotoxicity at 10 µM was 17.1%.
As for `Cc1cccc2c1C(=O)NC(c1cnc(C3CCC3)s1)N2` (configuration not stated), the cytotoxicity at 10 µM was -3.33%.
In the case of `Cc1nc(CN2CC[C@H]3C[C@H](c4ccncn4)O[C@@H]3C2)cs1`, the cytotoxicity at 10 µM is -144%.
Turning to `CCS(=O)(=O)NCCNC(C)(C)c1nc(C)cs1`, the cytotoxicity at 10 µM was -0.396%.
`CC(C)CN1CCNC(=O)C12CCN(S(=O)(=O)c1ccc(F)cc1)CC2`: the cytotoxicity at 10 µM was -3.16%.
Under `CN1CCO[C@@H]2CN(C(=O)NCc3cccc(F)c3)CC[C@@H]2C1` stands -111%.
Regarding `Cc1cnn(CC2CCCN2Cc2noc(C)n2)c1` (configuration not stated), the cytotoxicity at 10 µM came to 0.742%.
Under `COc1c(NC(=O)N(C)CCOc2ccc(F)cc2)c(C)nn1C` stands 1.4%; under `CC(C)C(C(=O)N1CCCN(c2nccs2)CC1)n1cncn1` (configuration not stated), -4.98%; under `CN(CC(=O)Nc1cc(C(C)(C)C)n[nH]1)S(C)(=O)=O`, 5.15%.
On to `COc1ccccc1C1(C(=O)N2CCN(CC(C)O)CC2)CC1` (configuration not stated), for which the cytotoxicity at 10 µM is -3.51%.
Under `CCOc1ccc(Cl)c(C(=O)NCc2ccc(C(=O)NC)cc2)n1` stands -9.88%; under `NCc1cnc(Nc2ccccc2)nc1`, 8.55%.
Consider `CN(Cc1ccccc1)c1cnn(CC2CCCCO2)c(=O)c1` (configuration not stated), for which the cytotoxicity at 10 µM was determined as 0.992%.
On to `CCCN1CCC(Nc2nc(C)ns2)CC1`, for which the cytotoxicity at 10 µM was -8.92%.
Under `O=C(O)c1c(-c2cccnc2)ncc2c1CCN(CC1CCOC1)C2` (configuration not stated) stands -2.55%; under `CC(Cc1ccccc1Cl)NC(=O)Nc1cnn(CC(N)=O)c1` (configuration not stated), -4.23%; under `COCC1COCCC12CCN(C(=O)CC1=CCCCC1)CC2` (configuration not stated), -1.86%.
Take `O=C(NCc1cccnc1)N1CCC2(CC(=O)N(c3ccsc3)C2)C1` (configuration not stated): the cytotoxicity at 10 µM is -0.125%.
Regarding `Cc1sc2c(C3CCCN(C)C3)nc(C)n2c1C` (configuration not stated), the cytotoxicity at 10 µM was -26.9%.
With `CC(C)CN1CC(c2nc(C3CC3)n[nH]2)CC1=O` (configuration not stated), the cytotoxicity at 10 µM is -1.64%.
As for `CC(C)NC(=O)CNC(=O)C12CCC(=O)N1c1cc(Cl)ccc1S2` (configuration not stated), the cytotoxicity at 10 µM was 11.7%.
In the case of `Brc1cnc(NCCCOCC2CCOC2)nc1` (configuration not stated), the cytotoxicity at 10 µM is -2.15%.
Turning to `Cc1ccc(N2CCCN(C(=O)CCc3nccs3)CC2)nn1`, the cytotoxicity at 10 µM was -7.91%.
In the case of `Cn1cc(C(=O)NCc2cncc3c2CCNC3)cn1`, the cytotoxicity at 10 µM is -91.6%.
`OCC1CCCN1c1cc(NCCNc2cccnn2)ncn1` (configuration not stated): the cytotoxicity at 10 µM was 18.5%.
As to `COc1ccc(CN2C[C@H]3CCC[C@@H](CN(C)C)[C@H]3C2)cn1`, the cytotoxicity at 10 µM stood at 4.65%.
On to `COCc1noc(CCNc2nc(CC3CC3)nc3c2CCNCC3)n1`, for which the cytotoxicity at 10 µM was -4.1%.
For the compound `COCCNC(=O)CCC1CCN(Cc2cccc(SC)c2)CC1`, the cytotoxicity at 10 µM is 14.6%.
Consider `COCCN1C(=O)C[C@H]2[C@H]1CCN2Cc1ccc(OC)cc1`, for which the cytotoxicity at 10 µM amounted to 1.47%.
As to `Cc1noc(C)c1CN(C)C(=O)CCOc1ccc(Cl)cc1`, the cytotoxicity at 10 µM is -2.51%.
On to `Cc1nn(C)cc1-c1cc(C(F)(F)F)nc(NC2CCN(C)CC2)n1`, for which the cytotoxicity at 10 µM came out at 11.7%.
As for `CCOC(=O)N1CCC(Oc2ccc(C(F)(F)F)cn2)CC1`, the cytotoxicity at 10 µM worked out at 7.5%.
Under `CCn1ncc2c1CCCC2NCc1ccc2c(c1)OCCO2` (configuration not stated) stands -9.12%; under `CC(C)NC(=O)CC1CC2(CCN(S(C)(=O)=O)CC2)c2ccccc21` (configuration not stated), -2.48%.
Turning to `COCc1cc(NCc2ccccc2OC)ncn1`, the cytotoxicity at 10 µM was 7.69%.
Consider `CCC[C@H]1CN(Cc2cscn2)C[C@@H]1NC(=O)C1(COC)CCC1`, for which the cytotoxicity at 10 µM was -5.69%.
For `COCC(=O)N1C[C@@H](C)[C@](O)(C(C)C)C1`, the cytotoxicity at 10 µM came out at 1.69%.
Consider `CCc1nccn1-c1cncc(C2CCCN2)n1` (configuration not stated), for which the cytotoxicity at 10 µM is -6.17%.
In the case of `Cc1cc(CN2C[C@@H]3CC[C@H]2CN(C2Cc4ccccc4C2)C3)on1`, the cytotoxicity at 10 µM came to 1.58%.
Consider `O=C(Cc1ccc2c(c1)OCCCO2)Nc1nnn[nH]1`, for which the cytotoxicity at 10 µM was -4.66%.
Regarding `O=C(NC[C@@H]1CCCN1)c1cc(COc2cccc(C(F)(F)F)c2)[nH]n1`, the cytotoxicity at 10 µM is -8.31%.
As for `COc1ccc(CN2CCCC(Cn3nc(C)nc3C)C2)cc1F` (configuration not stated), the cytotoxicity at 10 µM is -0.409%.
Take `CC(C)NC(=O)N1CCC2(COCc3cnc(N4CCOCC4)nc32)C1` (configuration not stated): the cytotoxicity at 10 µM is -8.75%.
On to `O=C(Cc1nc(-c2ccncc2)n[nH]1)NCCCN1CCOCC1`, for which the cytotoxicity at 10 µM is -1.8%.
With `CN(Cc1ccc(Cl)s1)C(=O)c1cccc(OCC(N)=O)c1` the figure was -1.61%; with `C[C@H]1C[C@H]2CN(C(=O)CCOc3ccccc3)CC[C@H]2O1`, -69.3%; with `CC1CN(Cc2ccccc2)CCCN1CCCS(C)(=O)=O` (configuration not stated), 5.27%.
Turning to `CC(Cn1ccnc1)NC(=O)Cc1ccc2c(c1)OCCO2` (configuration not stated), the cytotoxicity at 10 µM was -7.2%.
For `Cc1cc(NCCc2cnccn2)nc(-c2ccccc2O)n1`, the cytotoxicity at 10 µM was found to be 10.9%.
As for `COc1ccc(-c2cc(C3(O)CCOC(C)(C)C3)on2)cc1` (configuration not stated), the cytotoxicity at 10 µM was -3.12%.
With `CCC1CN(CC(=O)NCc2ccco2)CCO1` (configuration not stated), the cytotoxicity at 10 µM was -7.66%.
`OC1CCN([C@@H]2CCN(c3nc(-c4ccccc4)no3)C[C@H]2O)CC1`: the cytotoxicity at 10 µM is -9.88%.
Regarding `Cc1cc(NC(=O)COC(=O)c2ccc(F)cc2Br)n(C)n1`, the cytotoxicity at 10 µM worked out at 6.03%.
In the case of `CC(SCc1ccc(Br)c2cccnc12)C(N)=O` (configuration not stated), the cytotoxicity at 10 µM amounted to 1.67%.
In the case of `COC(=O)COc1nc(C(C)C)no1`, the cytotoxicity at 10 µM was -6.22%.
Consider `CCOc1cccc(CNc2ccccc2OC)c1O`, for which the cytotoxicity at 10 µM stood at 0.142%.
Take `CN(CCc1noc(C2CC2)n1)C(=O)CN1C(=O)COc2ccccc21`: the cytotoxicity at 10 µM is -141%.
On to `CCOc1nnc(CN2CCCC(c3nc4ccccc4[nH]3)C2)s1` (configuration not stated), for which the cytotoxicity at 10 µM came to 14.6%.
For the compound `O=C(NCCc1ccncc1)c1ccc(N2CCOCC2)cc1`, the cytotoxicity at 10 µM was -5.08%.
In the case of `Cn1ncc2c1NC(=O)CC2c1cc(Cl)ccc1F` (configuration not stated), the cytotoxicity at 10 µM was determined as 78.6%.
With `CCn1c(CN2CCOC(Cn3cncn3)C2)nc2c(F)cccc21` (configuration not stated) the figure was -5.42%; with `O=C(c1scc2c1OCCO2)N1CCOC(Cc2ccc(F)cc2)C1` (configuration not stated), 1.73%.
Turning to `Cc1ccccc1-n1cc(-c2ccnc(N[C@H](CO)C(C)C)n2)cn1`, the cytotoxicity at 10 µM is 4.43%.
As for `Cc1ccc(OCCC(=O)N(C)CC(=O)Nc2cc(C)on2)c(C)c1`, the cytotoxicity at 10 µM was -16.9%.
As for `O=C(N1CCCC1)N1C[C@H]2CCC[C@@]2(COCc2ccccn2)C1`, the cytotoxicity at 10 µM was -106%.
For `CC1CCc2nn(CCNC(=O)Cc3ccccc3F)c(=O)cc2C1` (configuration not stated), the cytotoxicity at 10 µM is 6.66%.
Consider `CCn1cc2c(n1)CN(S(=O)(=O)c1cccnc1)CC2COC` (configuration not stated), for which the cytotoxicity at 10 µM came to 5.74%.
For `COc1cccc(N2CCN(Cc3ccc4[nH]ccc4c3)CC2=O)c1`, the cytotoxicity at 10 µM turned out to be 4.59%.
Regarding `CO[C@@H]1CCC[C@@H](N(C)C(=O)c2cc(F)ccc2F)[C@H]1O`, the cytotoxicity at 10 µM was -5.38%.
